In ChEMBL document CHEMBL1122989, “Quantitative structure-activity relationships in cytokinin agonistic and antagonistic pyrido[2,3-d]pyrimidine derivatives: insights into receptor topology” (J Med Chem, 1985) one finds IC50, E50 and I50 data, which are given here for 46 compounds.

Assay [1] can be described thus: Anticytokinin activity was evaluated by 50% of the callus growth on the medium with kinetin but without anti-cytokinin. The format is functional, Nicotiana tabacum. The conditions noted are these: read-out: I50. The essentials: (§1)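 Test compounds at several concentrations in basal medium containing kinetin; medium adjusted to pH 5.6 with 1 N NaOH and autoclaved at 1.0 kg/cm2 for 15 min. Callus growth was the read-out. I50 (µM) is the concentration giving 50% of the callus growth seen on kinetin medium without anticytokinin.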

The test system of another assay is Nicotiana tabacum. The experiment in a line: Effective concentration required for cytokinin activity for producing maximum response of callus yield. The format is functional. The essentials:
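Callus growth assay run without kinetin, with test compounds at several concentrations in basal medium. Medium adjusted to pH 5.6 with 1 N NaOH and autoclaved at 1.0 kg/cm2 for 15 min. Callus yield was the read-out.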

Assay [2] can be described thus: Anticytokinin activity was evaluated by 50% of the callus growth on the medium with kinetin but without anti-cytokinin; Insoluble. The format is functional, Nicotiana tabacum. The essentials:
as §1

As for `CCCCNc1nc(SC)nc2ncccc12`, the IC50 in assay [1] is 0.27 µM.
`CSc1nc(Nc2cc(Cl)cc(Cl)c2)c2cccnc2n1` returned an E50 in the assay with Nicotiana tabacum of 0.84 µM.
Take `CNc1nc(SC)nc2ncccc12`: the IC50 in assay [1] is 2.92 µM.
Still for that read-out and setting: to `CSc1nc(NC2CCCCC2)c2cccnc2n1` belongs 5.65 µM.
For `CSc1nc(Nc2cccc(Br)c2)c2cccnc2n1`, in the assay on Nicotiana tabacum, the E50 was found to be 2.38 µM.
As to `CSc1nc(NCC(C)C)c2cccnc2n1`, the IC50 in assay [1] came out at 0.54 µM.
In turn, `CSc1nc(Nc2cccc(I)c2)c2cccnc2n1` returned an E50 with Nicotiana tabacum of 5.2 µM.
As to `CSc1nc(Nc2ccc(Br)cc2)c2cccnc2n1`, the IC50 in assay [1] was found to be 5.75 µM.
The same measure, in the same setting: then `CCOCCNc1nc(SC)nc2ncccc12`, with 7.59 µM; and `COCCNc1nc(SC)nc2ncccc12`, with 2.53 µM.
In the case of `CSc1nc(Nc2cccc(C)c2)c2cccnc2n1`, the E50 in the assay with Nicotiana tabacum was determined as 1.58 µM.
For the compound `CCOc1ccc(Nc2nc(SC)nc3ncccc23)cc1`, the IC50 in assay [1] is 5.42 µM.
Still for that read-out and setting: then `CSc1nc(NC2CCC2)c2cccnc2n1`, with 0.72 µM; and `CSc1nc(Nc2ccc(F)cc2)c2cccnc2n1`, with 2.62 µM.
Consider `CSc1nc(Nc2ccc(C)c(C)c2)c2cccnc2n1`, for which the E50 in the assay on Nicotiana tabacum came to 0.92 µM.
The same measure, in the same setting: then `CSc1nc(Nc2cccc(C#N)c2)c2cccnc2n1`, with 2.15 µM; and `CSc1nc(Nc2ccc(I)cc2)c2cccnc2n1`, with 2.21 µM; and `CSc1nc(Nc2cc(C)cc(C)c2)c2cccnc2n1`, with 2.82 µM.
As to `CCCCCCCNc1nc(SC)nc2ncccc12`, the IC50 in assay [1] worked out at 4.07 µM.
With `CSc1nc(Nc2cccc(O)c2)c2cccnc2n1`, in the assay with Nicotiana tabacum, the E50 is 5.44 µM.
For the compound `CSc1nc(Nc2ccc([N+](=O)[O-])cc2)c2cccnc2n1`, in assay [2], the I50 result is “Insoluble”.
Regarding `CSc1nc(Nc2ccc(C(=O)O)cc2)c2cccnc2n1`, the E50 in the assay with Nicotiana tabacum came to 12.5 µM.
As to `CSc1nc(Nc2ccccc2)c2cccnc2n1`, the IC50 in assay [1] worked out at 15.8 µM.
The compound `CSc1nc(Nc2ccccc2C)c2cccnc2n1` displayed an E50 in the assay with Nicotiana tabacum of 3.59 µM.
Consider `CCC(CC)Nc1nc(SC)nc2ncccc12`, for which the IC50 in assay [1] worked out at 2.72 µM.
Still for that read-out and setting: then `CCC(C)Nc1nc(SC)nc2ncccc12` (stereo unspecified), with 0.86 µM; and `CSc1nc(Nc2ccc(C(C)=O)cc2)c2cccnc2n1`, with 8.96 µM.
The compound `CSc1nc(Nc2ccc(Cl)cc2Cl)c2cccnc2n1` showed an E50 in the assay on Nicotiana tabacum of 0.95 µM.
With `CSc1nc(Nc2cccc([N+](=O)[O-])c2)c2cccnc2n1`, the IC50 in assay [1] came to 3.55 µM.
Same read-out and setting: then `CCCCCCNc1nc(SC)nc2ncccc12`, with 3.33 µM; and `CCCCC(CC)CNc1nc(SC)nc2ncccc12` (stereo unspecified), with 15.8 µM; and `CSc1nc(NC2CCCC2)c2cccnc2n1`, with 0.49 µM.
In the case of `CCCCCNc1nc(SC)nc2ncccc12`, in assay [1], the IC50 worked out at 0.65 µM.
In the assay on Nicotiana tabacum, `CSc1nc(Nc2cc(C)ccc2C)c2cccnc2n1` displayed an E50 of 0.96 µM.
For the compound `CSc1nc(Nc2ccc(C#N)cc2)c2cccnc2n1`, the IC50 in assay [1] worked out at 7.56 µM.
Same read-out and setting: to `CSc1nc(NC2CC2)c2cccnc2n1` belongs 4.9 µM.
`CSc1nc(Nc2cccc(F)c2)c2cccnc2n1` had an E50 in the assay with Nicotiana tabacum of 3.39 µM.
As for `C=CCNc1nc(SC)nc2ncccc12`, in assay [1], the IC50 came to 0.4 µM.
Still for that read-out and setting: to `CSc1nc(NCc2ccccc2)c2cccnc2n1` belongs 25.2 µM; to `CCCNc1nc(SC)nc2ncccc12`, 0.27 µM.
As to `CCc1cccc(Nc2nc(SC)nc3ncccc23)c1`, in the assay with Nicotiana tabacum, the E50 was determined as 1.91 µM.
For `CSc1nc(Nc2cccc(C(C)=O)c2)c2cccnc2n1`, the IC50 in assay [1] amounted to 13.2 µM.
Regarding `CCc1ccc(Nc2nc(SC)nc3ncccc23)cc1`, in assay [1], the IC50 came to 7.15 µM.
Turning to `CSc1nc(Nc2ccc(Cl)cc2)c2cccnc2n1`, the IC50 in assay [1] stood at 8.51 µM.
As to `CSc1nc(Nc2cccc(C(=O)O)c2)c2cccnc2n1`, in assay [1], the IC50 stood at 9.2 µM.
The same measure, in the same setting: to `COc1ccc(Nc2nc(SC)nc3ncccc23)cc1` belongs 9.42 µM.
